Results published in BindingDB's records for doi:10.1016/j.bmc.2016.07.028 (Jagiellonian University Medical College, 2016).

How the values were obtained:
Adenosine receptor A2a [1] = biological target: T1, Adenosine receptor A2a (Homo sapiens, UniProt P29274); experiment: Antagonist activity at human adenosine receptor A2a expressed in CHO cell membranes assessed as inhibition of NECA-induced cAMP accumulation measured as NECA EC50 at 5 uM incubated for 15 mins in presence of [3H]cAMP by liquid scintillation counting (Rvb = 68 nM)
How it was run: (§1)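 Stably transfected CHO cells (human A2A or A2B) grown in DMEM-F12 with 10% FCS at 37 °C, 5% CO2. The cells were seeded at 200,000/well, washed after 24 h and held 2 h in HBSS (pH 7.3) with 1 U/ml adenosine deaminase. Ro20-1724 was added to 40 µM final for 15 min, then NECA dilutions ± one fixed test concentration in 2.5% DMSO, in duplicate.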

Adenosine receptor A2b = biological target: T2, Adenosine receptor A2b (Homo sapiens, UniProt P29275); experiment: Antagonist activity at human adenosine receptor A2b expressed in CHO cell membranes assessed as inhibition of NECA-induced cAMP accumulation measured as NECA EC50 at 2 uM incubated for 15 mins in presence of [3H]cAMP by liquid scintillation counting (Rvb = 73 nM); how it was run: as §1
T2 sequence (P29275 whole entry): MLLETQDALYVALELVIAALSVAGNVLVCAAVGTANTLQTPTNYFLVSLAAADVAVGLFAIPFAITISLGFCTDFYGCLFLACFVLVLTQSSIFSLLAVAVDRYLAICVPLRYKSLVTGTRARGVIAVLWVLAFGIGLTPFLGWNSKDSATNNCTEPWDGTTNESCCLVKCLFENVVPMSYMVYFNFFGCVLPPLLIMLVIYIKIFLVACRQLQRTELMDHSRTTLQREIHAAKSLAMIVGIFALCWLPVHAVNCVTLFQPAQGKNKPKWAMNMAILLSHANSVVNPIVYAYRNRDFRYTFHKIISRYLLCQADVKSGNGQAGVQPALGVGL

Adenosine receptor A2a [2] = biological target: T1, Adenosine receptor A2a; experiment: Antagonist activity at human adenosine receptor A2a expressed in CHO cell membranes assessed as inhibition of NECA-induced cAMP accumulation measured as NECA EC50 at 7 uM incubated for 15 mins in presence of [3H]cAMP by liquid scintillation counting (Rvb = 77 nM)

T1 sequence (P29274 whole entry): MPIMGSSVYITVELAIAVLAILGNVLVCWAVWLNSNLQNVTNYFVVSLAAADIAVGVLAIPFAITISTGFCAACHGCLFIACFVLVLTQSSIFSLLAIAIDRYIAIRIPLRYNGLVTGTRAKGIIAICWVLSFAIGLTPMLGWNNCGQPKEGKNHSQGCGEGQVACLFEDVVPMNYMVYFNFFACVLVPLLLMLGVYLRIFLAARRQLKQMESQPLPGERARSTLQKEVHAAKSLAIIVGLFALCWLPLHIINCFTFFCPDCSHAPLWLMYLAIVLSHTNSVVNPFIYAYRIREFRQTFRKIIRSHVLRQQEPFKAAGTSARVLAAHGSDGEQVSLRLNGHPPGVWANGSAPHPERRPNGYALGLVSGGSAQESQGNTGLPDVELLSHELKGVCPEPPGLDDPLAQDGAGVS

CCN(CC)CCOc1ccc(CCN2CCCn3c2nc2c3c(=O)n(C)c(=O)n2C)cc1
EC50 (Adenosine receptor A2a [1]): 460 nM

CCCCn1c(=O)c2c(nc3n2CCCN3CCc2ccc(OCCN(CC)CC)cc2)n(CCCC)c1=O
EC50 (Adenosine receptor A2b): 335 nM

Cn1c(=O)c2c(nc3n2CCCN3CCc2ccc(O)cc2)n(C)c1=O [9-(4-hydroxyphenethyl)-1,3-dimethyl-6,7,8,9-tetrahydropyrimido[1,2-a]purine-2,4(1H,3H)-dione]
EC50 (Adenosine receptor A2a [2]): 302 nM
